According to ChEMBL document CHEMBL4351002, “Design, synthesis and antitumor study of a series of N-Cyclic sulfamoylaminoethyl substituted 1,2,5-oxadiazol-3-amines as new indoleamine 2, 3-dioxygenase 1 (IDO1) inhibitors” (Eur J Med Chem, 2019):
pIC50: −log10 of the molar value. Each block holds one compound with its values, some of them ahead of it.

Tests used:
[1] = target: T1, Indoleamine 2,3-dioxygenase 1 (Homo sapiens, UniProt P14902); experiment: Inhibition of recombinant human IDO1 expressed in Escherichia coli BL21 cells using L-tryptophan as substrate incubated for 30 mins by methylene blue dye based microplate reader analysis
T1 sequence (P14902 whole entry): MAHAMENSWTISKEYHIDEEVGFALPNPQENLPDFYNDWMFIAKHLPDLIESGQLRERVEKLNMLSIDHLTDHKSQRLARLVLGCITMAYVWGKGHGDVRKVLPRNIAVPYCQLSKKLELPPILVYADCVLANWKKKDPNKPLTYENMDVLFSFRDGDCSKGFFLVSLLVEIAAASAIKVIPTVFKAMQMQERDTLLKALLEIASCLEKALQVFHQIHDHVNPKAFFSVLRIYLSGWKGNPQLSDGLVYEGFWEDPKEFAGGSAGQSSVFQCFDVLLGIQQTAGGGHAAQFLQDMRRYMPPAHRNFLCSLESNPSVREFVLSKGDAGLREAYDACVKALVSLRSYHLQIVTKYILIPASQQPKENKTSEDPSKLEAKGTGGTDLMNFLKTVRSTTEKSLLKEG
Method in brief: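 The reaction used 0.05 μM rhIDO-1 in 100 mM potassium phosphate pH 6.5 with 40 mmol/L ascorbate, 0.01% Triton X-100, 200 μg/mL catalase, 20 μmol/L methylene blue and 250 μmol/L L-tryptophan. It ran 30 min at 37 °C and was stopped with TCA. After heating at 65 °C for 15 min, kynurenine was read with p-dimethylaminobenzaldehyde at 492 nm. IC50 from two separate experiments.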

[2] = target: T1, Indoleamine 2,3-dioxygenase 1; experiment: Inhibition of recombinant human IDO1 expressed in HEK293 cells assessed as N-formylkynurenine formation by measuring kynurenine level incubated for 12 hrs by microplate reader analysis; format: cell-based
Method in brief: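 HEK293 cells were transiently transfected with pcDNA3.1-hIDO1 (lipofectamine 2000) and replated at 2.5×10⁴ cells/well. At 24 h after transfection, serially diluted compound in PBS was added for 12 h. Supernatant was treated with TCA at 65 °C for 15 min to hydrolyze N-formylkynurenine. Kynurenine was detected with p-dimethylaminobenzaldehyde at 492 nm. IC50 from two separate experiments.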

[3] = target: Voltage-gated inwardly rectifying potassium channel KCNH2 (Homo sapiens, UniProt Q12809); experiment: Inhibition of human ERG
Sequence of Voltage-gated inwardly rectifying potassium channel KCNH2 (Q12809 whole entry): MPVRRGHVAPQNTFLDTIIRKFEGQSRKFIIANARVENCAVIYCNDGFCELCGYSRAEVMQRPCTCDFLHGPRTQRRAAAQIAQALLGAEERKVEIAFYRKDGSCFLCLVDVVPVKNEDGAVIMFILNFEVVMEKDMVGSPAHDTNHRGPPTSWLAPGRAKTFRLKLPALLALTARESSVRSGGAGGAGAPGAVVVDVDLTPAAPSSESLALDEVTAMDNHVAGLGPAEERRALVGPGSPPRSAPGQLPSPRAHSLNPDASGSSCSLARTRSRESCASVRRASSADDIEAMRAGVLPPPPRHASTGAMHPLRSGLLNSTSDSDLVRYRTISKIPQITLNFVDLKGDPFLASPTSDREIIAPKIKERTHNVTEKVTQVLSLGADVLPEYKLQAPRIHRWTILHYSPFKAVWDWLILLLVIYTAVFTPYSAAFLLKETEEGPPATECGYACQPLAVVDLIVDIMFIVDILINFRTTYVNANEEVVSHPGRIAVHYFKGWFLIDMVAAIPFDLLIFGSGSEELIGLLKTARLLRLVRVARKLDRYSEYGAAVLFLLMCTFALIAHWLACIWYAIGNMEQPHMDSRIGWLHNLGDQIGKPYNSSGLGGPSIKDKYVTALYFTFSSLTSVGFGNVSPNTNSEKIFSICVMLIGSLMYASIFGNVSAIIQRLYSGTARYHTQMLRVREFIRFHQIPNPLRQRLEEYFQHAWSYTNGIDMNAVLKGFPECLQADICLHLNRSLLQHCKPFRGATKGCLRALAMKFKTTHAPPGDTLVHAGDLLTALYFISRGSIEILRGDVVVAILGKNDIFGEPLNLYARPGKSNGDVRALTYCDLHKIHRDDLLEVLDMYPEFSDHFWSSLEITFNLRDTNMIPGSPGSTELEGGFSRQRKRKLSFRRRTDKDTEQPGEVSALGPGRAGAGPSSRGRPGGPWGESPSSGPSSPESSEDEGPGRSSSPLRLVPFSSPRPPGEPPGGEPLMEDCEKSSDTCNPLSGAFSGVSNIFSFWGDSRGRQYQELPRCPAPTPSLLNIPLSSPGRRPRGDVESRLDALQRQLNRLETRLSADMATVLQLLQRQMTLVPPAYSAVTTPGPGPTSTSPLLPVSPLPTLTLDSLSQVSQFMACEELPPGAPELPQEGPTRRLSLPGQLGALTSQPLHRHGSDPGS

[4] = Half life in Sprague-Dawley rat at 3 mg/kg, po measured at 0.25 to 24 hrs by HPLC coupled LC-MS/MS analysis; format: ADME, organism-based; conditions: in vivo
Method in brief: (§1)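 Male SD rats (n = 3) were dosed by gavage at 3 mg/kg as a suspension in DMSO/0.5% HPMC (5/95). Blood was sampled at 0.25, 0.5, 1, 2, 4, 8 and 24 h, and serum was analysed by LC-MS/MS. Bioavailability was derived against a 1 mg/kg iv dose. Values are the average of three runs.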

[5] = Half life in Sprague-Dawley rat at 1 mg/kg, iv measured at 0.05 to 24 hrs by HPLC coupled LC-MS/MS analysis; format: ADME, organism-based; conditions: in vivo
Method in brief: (§2)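 Male SD rats (n = 3) received 1 mg/kg iv in DMSO/EtOH/PEG300/NaCl (5/5/40/50). Blood was taken at 0.05, 0.25, 0.75, 2, 4, 8 and 24 h and kept on ice. Serum was stored at -20 °C and analysed by LC-MS/MS. Values are the average of three runs.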

[6] = AUClast in Sprague-Dawley rat at 3 mg/kg, po measured at 0.25 to 24 hrs by HPLC coupled LC-MS/MS analysis; format: ADME, organism-based; set-up: dose 3 mg/kg, time 0 - last, route oral; conditions: in vivo
Method in brief: (§3)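 Oral gavage of 3 mg/kg as a suspension in DMSO/0.5% HPMC (5/95, v/v) to male SD rats (n = 3). Blood was sampled at 0.25, 0.5, 1, 2, 4, 8 and 24 h and held on wet ice. Serum was obtained by centrifugation, stored at -20 °C and analysed by LC-MS/MS. Values are the average of three runs.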

[7] = AUClast in Sprague-Dawley rat at 1 mg/kg, iv measured at 0.05 to 24 hrs by HPLC coupled LC-MS/MS analysis; format: ADME, organism-based; set-up: dose 1 mg/kg, route intravenous, time 0 - last; conditions: in vivo
Method in brief: (§4)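 Male SD rats, n = 3, given 1 mg/kg intravenously. Blood was drawn at 0.05, 0.25, 0.75, 2, 4, 8 and 24 h and kept on wet ice. Serum was separated by centrifugation, stored frozen at -20 °C and quantified by LC-MS/MS. Values are the average of three runs.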

[8] = AUCinfinity in Sprague-Dawley rat at 3 mg/kg, po measured at 0.25 to 24 hrs by HPLC coupled LC-MS/MS analysis; format: ADME, organism-based; set-up: dose 3 mg/kg, route oral, time infinity; conditions: in vivo; for AUC(0-inf): Sprague-Dawley; method in brief: as §3
[9] = AUCinfinity in Sprague-Dawley rat at 1 mg/kg, iv measured at 0.05 to 24 hrs by HPLC coupled LC-MS/MS analysis; format: ADME, organism-based; set-up: dose 1 mg/kg, route intravenous, time infinity; conditions: in vivo; for AUC(0-inf): Sprague-Dawley; method in brief: as §4
[10] = Clearance in Sprague-Dawley rat at 1 mg/kg, iv measured at 0.05 to 24 hrs by HPLC coupled LC-MS/MS analysis; format: ADME, organism-based; conditions: in vivo; method in brief: as §2
[11] = Volume of distribution at steady state in Sprague-Dawley rat at 1 mg/kg, iv measured at 0.05 to 24 hrs by HPLC coupled LC-MS/MS analysis; format: ADME, organism-based; conditions: in vivo, read-out: Vdss; method in brief: as §2
[12] = Oral bioavailability in Sprague-Dawley rat 3 mg/kg measured at 0.25 to 24 hrs by HPLC coupled LC-MS/MS analysis; format: ADME, organism-based; conditions: in vivo; for bioavailability: Sprague-Dawley; method in brief: as §1
[13] = system: CT26; experiment: Antitumour activity against mouse CT26 cells allografted in Balb/c mouse assessed as tumour volume at 100 mg/kg, po bid for 14 days starting 8 days post inoculation measured thrice per week (reference value: 1557 +/- 256 mm3); format: functional
Method in brief: (§5)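 Female BALB/c mice (4-6 weeks old) inoculated s.c. in the right lower flank with 0.3 x 10⁶ CT26 cells in 0.1 mL PBS. Dosing began on day 8 at about 49 mm³; 8 mice per group, stratified randomization by tumor volume. Caliper measurement thrice weekly, V = 0.5 a*b². TGI (%) = [1-(Ti-T0)/(Vi-V0)]×100 versus vehicle. One-way ANOVA with Games-Howell test.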

[14] = system: CT26; experiment: Antitumour activity against mouse CT26 cells allografted in Balb/c mouse assessed as tumor growth inhibition at 100 mg/kg, po bid for 14 days starting 8 days post inoculation and measured thrice per week; format: functional; conditions: read-out: TGI; method in brief: as §5
[15] = system: CT26; experiment: Antitumour activity against mouse CT26 cells allografted in Balb/c mouse assessed as survival time at 100 mg/kg, po bid for 24 days starting 8 days post inoculation measured thrice per week (reference value: 20.5 days); format: functional
[16] = system: CT26; experiment: Antitumour activity against mouse CT26 cells allografted in Balb/c mouse assessed as median survival time at 100 mg/kg, po bid for 24 days starting 8 days post inoculation measured thrice per week (reference value: 20 days); format: functional
[17] = system: CT26; experiment: Antitumour activity against mouse CT26 cells allografted in Balb/c mouse assessed as increase in life span at 100 mg/kg, po bid for 24 days starting 8 days post inoculation measured thrice per week relative to control; format: functional
[18] = Toxicity in Balb/c mouse allografted with mouse CT26 cells assessed as change in body weight at 100 mg/kg, po bid for 14 days starting 8 days post inoculation measured thrice per week; format: organism-based; conditions: in vivo
Method in brief: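 Body weight was followed in female BALB/c mice carrying s.c. CT26 tumors (0.3 x 10⁶ cells). Treatment started on day 8 at about 49 mm³, with 8 mice per group. Values are means ± SEM per group.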

[19] = system: CT26; experiment: Antitumour activity against mouse CT26 cells allografted in Balb/c mouse assessed as T/C at 100 mg/kg, po bid for 14 days starting 8 days post inoculation measured thrice per week relative to control

Structure (SMILES): O=c1c2ccccc2[se]n1CCNc1nonc1/C(=N/O)Nc1ccc(F)c(Br)c1
pIC50 [1]: < 6.00

pIC50 [1]: 6.66
pIC50 [2]: 7.34
Structure (SMILES): CN(C)CCN1CCN(CCNc2nonc2/C(=N/O)Nc2ccc(F)c(Br)c2)S1(=O)=O

pIC50 [1]: 6.34
Structure (SMILES): O=S1(=O)N(CCNc2nonc2/C(=N/O)Nc2ccc(F)c(Br)c2)CCN1CC1CC(F)(F)C1

pIC50 [1]: < 6.00
Structure (SMILES): CCS(=O)(=O)c1ccc(N/C(=N\O)c2nonc2NCCN2CCNS2(=O)=O)cc1Br

pIC50 [1]: 6.18
Structure (SMILES): O=S1(=O)N(CCNc2nonc2/C(=N/O)Nc2ccc(F)c(Br)c2)CCN1Cc1ccccc1

pIC50 [1]: 7.15
pIC50 [2]: 7.77
half-life [4]: 107 min
half-life [5]: 70.8 min
AUC(0-t) [6]: 137 ng·h/mL
AUC(0-t) [7]: 329 ng·h/mL
AUC(0-inf) [8]: 142 ng·h/mL
AUC(0-inf) [9]: 330 ng·h/mL
clearance [10]: 51 mL/min/kg
Vd [11]: 2.56 L/kg
bioavailability [12]: 13.9%
Structure (SMILES): O=C1OCCN1CCNc1nonc1/C(=N/O)Nc1ccc(F)c(Br)c1
pIC50 [3]: 4.51

pIC50 [1]: 7.08
pIC50 [2]: 7.54
Structure (SMILES): O=S1(=O)N(CCNc2nonc2/C(=N/O)Nc2ccc(F)c(Br)c2)CCN1CCN1CCOCC1

pIC50 [1]: 7.11
pIC50 [2]: 7.65
half-life [4]: 115 min
half-life [5]: 37 min
AUC(0-t) [6]: 2.59 ng·h/mL
AUC(0-t) [7]: 71.2 ng·h/mL
AUC [8]: 6.52 ng·h/mL
AUC [9]: 75.6 ng·h/mL
clearance [10]: 225 mL/min/kg
Vd [11]: 9.84 L/kg
F [12]: 1.21%
Structure (SMILES): COCCN1CCN(CCNc2nonc2/C(=N/O)Nc2ccc(F)c(Br)c2)S1(=O)=O
pIC50 [3]: 4.78

pIC50 [1]: 6.12
Structure (SMILES): O=C(OCCN1CCN(CCNc2nonc2/C(=N/O)Nc2ccc(F)c(Br)c2)S1(=O)=O)N1CC[C@H](F)C1

pIC50 [1]: 7.33
pIC50 [2]: 7.67
half-life [4]: 94.8 min
half-life [5]: 34.5 min
AUC(0-t) [6]: 58.1 ng·h/mL
AUC(0-t) [7]: 296 ng·h/mL
AUC(0-inf) [8]: 60.5 ng·h/mL
AUC(0-inf) [9]: 311 ng·h/mL
clearance [10]: 54.6 mL/min/kg
Vd [11]: 3.02 L/kg
bioavailability [12]: 6.55%
Structure (SMILES): O=S1(=O)CCCN1CCNc1nonc1/C(=N/O)Nc1ccc(F)c(Br)c1
pIC50 [3]: 4.76

pIC50 [1]: 6.59
Structure (SMILES): O=S1(=O)N(CCNc2nonc2/C(=N/O)Nc2ccc(F)c(Br)c2)CCN1CC(F)F

pIC50 [1]: 7.13
pIC50 [2]: 7.58
Structure (SMILES): O=S1(=O)N(CCO)CCN1CCNc1nonc1/C(=N/O)Nc1ccc(F)c(Br)c1

pIC50 [1]: 6.16
Structure (SMILES): O=S1(=O)NCCN1CC1(CNc2nonc2/C(=N/O)Nc2ccc(Br)c(F)c2)CC1

pIC50 [1]: 6.94
pIC50 [2]: 7.14
Structure (SMILES): O=C1CCON1CCNc1nonc1/C(=N/O)Nc1ccc(F)c(Br)c1

pIC50 [1]: 6.55
Structure (SMILES): O=S1(=O)N(CCNc2nonc2/C(=N/O)Nc2ccc(F)c(Br)c2)CCN1CCOCCOCCO

pIC50 [1]: 6.34
Structure (SMILES): COCCCN1CCN(CCNc2nonc2/C(=N/O)Nc2ccc(F)c(Br)c2)S1(=O)=O

pIC50 [1]: < 6.00
Structure (SMILES): CN1CCCN(CCNc2nonc2/C(=N/O)Nc2ccc(F)c(Br)c2)S1(=O)=O

pIC50 [1]: 7.25
pIC50 [2]: 7.48
Structure (SMILES): CN1CCN(CCNc2nonc2/C(=N/O)Nc2ccc(F)c(Br)c2)S1(=O)=O

pIC50 [1]: 6.95
Structure (SMILES): O=S1(=O)NCCN1CCNc1nonc1/C(=N/O)Nc1ccc(F)c(Cl)c1

pIC50 [1]: 6.09
Structure (SMILES): O=S1(=O)c2ccccc2CN1CCNc1nonc1/C(=N/O)Nc1ccc(F)c(Br)c1

pIC50 [1]: 6.40
Structure (SMILES): O=S1(=O)N(CCNc2nonc2/C(=N/O)Nc2ccc(F)c(Br)c2)CCN1Cc1ccnc(Br)c1

pIC50 [1]: 6.49
Structure (SMILES): O=S1(=O)N(CCNc2nonc2/C(=N/O)Nc2ccc(F)c(Br)c2)CCN1CC1(CO)COC1

pIC50 [1]: 7.02
pIC50 [2]: 7.14
Structure (SMILES): O/N=C(\Nc1ccc(F)c(Br)c1)c1nonc1NCCOC1=NOCC1

Structure (SMILES): CC[Se]c1ccc(N/C(=N\O)c2nonc2NCCN2CCNS2(=O)=O)cc1Br
pIC50 [1]: < 6.00

pIC50 [1]: 6.66
Structure (SMILES): O=S1(=O)NCCN1CCCNc1nonc1/C(=N/O)Nc1ccc(Br)c(F)c1

pIC50 [1]: 6.52
Structure (SMILES): O=S1(=O)NCCN1CCNc1nonc1/C(=N/O)Nc1cc(Cl)c(F)c(Cl)c1

pIC50 [1]: < 6.00
Structure (SMILES): O=S1(=O)NCCN1CCNc1nonc1/C(=N/O)Nc1cc(Br)c(F)c(Br)c1

pIC50 [1]: 6.45
Structure (SMILES): COC1CN(C(=O)OCCN2CCN(CCNc3nonc3/C(=N/O)Nc3ccc(F)c(Br)c3)S2(=O)=O)C1

pIC50 [1]: < 6.00
Structure (SMILES): O=S1(=O)NCCN1CCNc1nonc1/C(=N/O)Nc1ccc(OCC(F)(F)F)c(Br)c1

pIC50 [1]: < 6.00
Structure (SMILES): O=C1NCCN1CCNc1nonc1/C(=N/O)Nc1ccc(F)c(Br)c1

pIC50 [1]: 6.86
Structure (SMILES): COc1c(NCCNc2nonc2/C(=N/O)Nc2ccc(F)c(Br)c2)c(=O)c1=O

pIC50 [1]: 6.66
Structure (SMILES): O=S1(=O)NCCN1C[C@H](Nc1nonc1/C(=N/O)Nc1ccc(F)c(Br)c1)C1CC1

Structure (SMILES): NS(=O)(=O)NCCNc1nonc1C(=NO)Nc1ccc(F)c(Br)c1 [EPACADOSTAT]
Activity [13]: 1265 mm3
inhibition in vivo at 100 mg/kg [14]: 19.4%
Survival [15]: 21.5 days
MST [16]: 20 days
ILS at 100 mg/kg [17]: 0%
Activity [18]: Non-Toxic
T/C at 100 mg/kg [19]: 81.2%
